TAAR1 antagonist: human TAAR1 antagonists, primary screen, Fluo-8 calcium fluorescence, CHO RD-HGA16 cells | inhibition, % at 3 µM | AID 624466, 2012 | 360,000 compounds, 1.5% hits | antagonist | Trace amine-associated receptor 1 (Homo sapiens), Q96RJ0;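 active means inhibition above a per-plate cutoff, the mean inhibition of test compounds on that plate plus 3 SD, cut at about 49% in these data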
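System: CHO RD-HGA16 cells bearing hTAAR1. Reagent: EC80 β-phenethylamine stimulus. Schedule: seeding 17-24 h prior, 75-min 37 °C, 30-min RT dye loading. Signal: Fluo-8 intracellular calcium dye fluorescence, real-time kinetic reads. Read-out: % inhibition from peak post-agonist over basal fluorescence ratio. Benchmarks: vehicle wells and EC80 agonist wells. Replicates: n of 1.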
M1 ag: human M1 muscarinic receptor agonists, primary screen, Fluo-8 calcium fluorescence, CHO-K1 cells, HTS; Muscarinic acetylcholine receptor M1 (Homo sapiens), P11229; CHO-K1 hM1, agonist mode; 0% DMSO, 100% acetylcholine EC100; activation, % at 3 µM; 360,000 compounds, 0.33% hits;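 active means activation above the run's mean compound activation plus 3 SD, cut at about 16% in these data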;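 further: peak over basal fluorescence ratio within a 140 s kinetic read after compound addition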
Target sequence (P11229 whole entry, looked up): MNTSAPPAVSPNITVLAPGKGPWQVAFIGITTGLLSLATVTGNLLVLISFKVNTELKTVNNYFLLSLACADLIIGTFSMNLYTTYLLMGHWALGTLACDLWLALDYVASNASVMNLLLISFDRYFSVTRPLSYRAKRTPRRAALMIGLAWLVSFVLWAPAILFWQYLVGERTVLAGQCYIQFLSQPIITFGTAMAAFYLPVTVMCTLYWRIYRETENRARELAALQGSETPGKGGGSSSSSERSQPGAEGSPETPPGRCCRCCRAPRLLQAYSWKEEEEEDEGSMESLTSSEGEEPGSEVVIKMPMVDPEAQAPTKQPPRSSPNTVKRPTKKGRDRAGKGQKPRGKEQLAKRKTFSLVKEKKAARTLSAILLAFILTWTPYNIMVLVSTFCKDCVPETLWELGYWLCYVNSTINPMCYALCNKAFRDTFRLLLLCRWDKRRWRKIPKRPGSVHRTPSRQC
CHRM1 antagonist: human M1 muscarinic receptor antagonists, primary screen, CHO-K1 cells, Fluo-8 calcium fluorescence, 1536-well | inhibition, % at 3 µM | CHO-K1 hM1, ACh EC80 antagonist | Muscarinic acetylcholine receptor M1 (Homo sapiens), P11229 | 360,000 compounds, 1.3% hits;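 active means percent inhibition above its own plate's cutoff, namely the mean of that plate's compound wells plus 3 SD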;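 further: peak over basal fluorescence ratio during 140 s after agonist addition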
M1 PAM: human M1 muscarinic receptor positive allosteric modulators, primary screen, CHO-K1 cells, Fluo-8 calcium fluorescence, 1536-well; AID 588819, 2011; 360,000 compounds, 0.088% hits; CHO-K1 hM1, ACh EC20; 0% = ACh EC20, 100% = maximal ACh; activation, % at 3 µM; in the data active means activation above about 19%, passing the limit was not always enough
TAAR1 agonist: human TAAR1 agonists, primary screen, Fluo-8 calcium fluorescence, CHO RD-HGA16 cells. Trace amine-associated receptor 1 (Homo sapiens), Q96RJ0. vehicle wells 0%, saturating PEA agonist 100%. activation, % at 3 µM. 360,000 compounds, 0.99% hits;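 active means activation above the mean activation of all test compounds in the run plus 3 SD, cut at about 38% in these data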
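test system = CHO RD-HGA16 cells carrying human TAAR1 plus Gα16 | schedule = 17-24 h seeding, 75 min 37 °C dye, 30 min RT | compound dosing = 3 µM single concentration | control set = DMSO and PEA EC100 | replicates = n 1 | signal = Fluo-8 fluorescence, 5 s baseline then 140 s kinetic read | measure = percent activation vs PEA EC100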
TAAR1 ag conf: human TAAR1 agonists, retest of hits, confirmation, Fluo-8 calcium fluorescence, CHO RD-HGA16 cells; shares compounds with TAAR1 agonist; scaled: DMSO 0%, maximal phenethylamine 100%; activation, % at 3 µM; 2,400 compounds, 82% hits;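 active means activation above a cutoff set at the run's mean compound activation plus 3 SD, cut at about 39% in these data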
Ga16 nonsel ag: nonselective calcium mobilization agonists, CHO-Ga16 cells, counter-screen for hTAAR1 agonist project, cell-based, fluorescence, CHO-Ga16 parental line; Fluo-8 calcium fluorescence; normalized to maximal ATP response, DMSO zero; activation, % at 3 µM; AID 651787, 2012; 2,400 compounds, 50% hits; shares compounds with TAAR1 agonist;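 active means activation above the run cutoff, the mean activation over all tested wells plus 3 SD, cut at about 12% in these data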
TAAR1 desensitize: TAAR1 desensitization by agonist hits, confirmation, counter-screen for TAAR1 agonist project, cell-based, fluorescence, tachyphylaxis; shares compounds with TAAR1 agonist; CHO RD-HGA16 hTAAR1, Fluo-8 calcium, beta-PEA response inhibition; inhibition, % at 3 µM; 2,400 compounds, 46% hits; AID 651951, 2012;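 active means inhibition above the run cutoff, the mean inhibition of all test compounds plus 3 SD, cut at about 49% in these data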;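 further: beta-PEA stimulus applied at its EC80; loss of beta-PEA calcium signal after compound pretreatment read as receptor desensitization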
Ga16 nonsel ant: inhibition of ATP-evoked calcium response in CHO-Ga16 cells, counter-screen for TAAR1 agonist project, cell-based, fluorescence; inhibition, % at 3 µM; shares compounds with TAAR1 agonist; AID 651952, 2012; CHO-Ga16 ATP-induced calcium, Fluo-8 fluorescence; 2,400 compounds, 39% hits;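 active means inhibition above the plate's mean compound inhibition plus 3 SD, computed per plate, cut at about 22% in these data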
Large screens that a line does not name were inactive (follow-up assays come after a bar, where shown). Shown are actives, neighbours in structure and some others; about 3.4% of the full set was active somewhere.

CCN(c1ccccc1)S(=O)(=O)c1ccc(C(=O)NCC(c2ccccc2OC)N2CCCC2)cc1 (stereo unspecified)	TAAR1 agonist 46 | TAAR1 ag conf 60 | Ga16 nonsel ag 13 | TAAR1 desensitize inactive | Ga16 nonsel ant 25
O=C(NNC(=S)NC(=O)c1ccco1)c1ccc(F)cc1	none
N#Cc1cc(C(=O)c2cc(F)ccc2O)cn(-c2nccs2)c1=O	TAAR1 antagonist 68, M1 ag 54, TAAR1 agonist 105 | TAAR1 ag conf 91 | Ga16 nonsel ag 112 | TAAR1 desensitize 67 | Ga16 nonsel ant 74
CCOC(=O)c1sc(NC(=O)CN2C(=O)NC3(CCCCCCC3)C2=O)c(C(=O)OCC)c1C	none
CC1(c2ccc(OC(F)F)cc2)NC(=O)N(CC(=O)c2ccc3c(c2)OCO3)C1=O (stereo unspecified)	TAAR1 antagonist 96, M1 ag 43, TAAR1 agonist 136 | TAAR1 ag conf 118 | Ga16 nonsel ag 81 | TAAR1 desensitize 102 | Ga16 nonsel ant 49
O=C(O)C1C2CCC(C2)C1C(=O)NCCc1ccc(F)cc1 (stereo unspecified)	TAAR1 antagonist 79, TAAR1 agonist 78 | TAAR1 ag conf 77 | Ga16 nonsel ag inactive | TAAR1 desensitize 55 | Ga16 nonsel ant inactive
CC(C)c1onc(C(=O)NCCc2ccccc2)c1[N+](=O)[O-]	none (no result: TAAR1 antagonist, TAAR1 agonist) | Ga16 nonsel ag inactive | Ga16 nonsel ant inactive
CSc1nc2ccc3nc(NC(=O)C4COc5ccccc5O4)sc3c2s1 (stereo unspecified)	none
CN1Cc2cccc3c2C(Cc2ccccc2S3)C1 (stereo unspecified)	TAAR1 agonist 59.0 | TAAR1 ag conf 61.1 | Ga16 nonsel ag inactive | TAAR1 desensitize inactive | Ga16 nonsel ant inactive
CCCOc1ccc(C(=O)NNC(=S)NC(=O)c2ccco2)cc1	TAAR1 antagonist 105, M1 ag 67, TAAR1 agonist 156 | TAAR1 ag conf 147 | Ga16 nonsel ag 119 | TAAR1 desensitize 104 | Ga16 nonsel ant 72
COc1ccc(C=NCC2COc3ccccc3O2)cc1OC (stereo unspecified)	TAAR1 agonist 67 | TAAR1 ag conf 77 | Ga16 nonsel ag inactive | TAAR1 desensitize 76 | Ga16 nonsel ant inactive
Cc1ccc(CNC(=O)OC2CC3CC2[C@H]2CCCCN2C3=O)cc1 (stereo partly specified)	TAAR1 agonist 54 (no result: M1 ag, CHRM1 antagonist, M1 PAM) | TAAR1 ag conf inactive | Ga16 nonsel ag inactive | TAAR1 desensitize inactive | Ga16 nonsel ant inactive
Cc1cc(N2CCNC[C@@H]2C)ccc1N1CCN(Cc2ccccc2)[C@@H](C)C1	none (no result: M1 ag, CHRM1 antagonist, M1 PAM)
CC(=O)Nc1cccc2c1C(=O)N(c1cccc(C)c1)C2=O	none
COc1ccc(N2CC(C(=O)N[C@@H](C)C(=O)NCCc3ccccc3)CC2=O)cc1 (stereo partly specified)	TAAR1 agonist 62 | TAAR1 ag conf 48 | Ga16 nonsel ag inactive | TAAR1 desensitize inactive | Ga16 nonsel ant inactive
N#C/C(=C\c1ccccn1)c1nc2ccccc2s1	TAAR1 antagonist 75, M1 ag 28, TAAR1 agonist 72 | TAAR1 ag conf inactive | Ga16 nonsel ag 29 | TAAR1 desensitize inactive | Ga16 nonsel ant 53
Cc1cccc(/C=C2\Sc3ccc(C(=O)N4CCC(C)CC4)cc3N(C)C2=O)c1	none
Oc1ccc(C=NCC2COc3ccccc3O2)cc1 (stereo unspecified)	none (no result: TAAR1 antagonist, TAAR1 agonist) | Ga16 nonsel ag inactive | Ga16 nonsel ant inactive
COc1cccc(N2CN(CCc3ccccc3)CNC2=S)c1	TAAR1 antagonist 81, TAAR1 agonist 96 | TAAR1 ag conf 93 | Ga16 nonsel ag inactive | TAAR1 desensitize 80 | Ga16 nonsel ant inactive
Cc1cc(C(=O)NNC(=O)COc2ccccc2Cl)n[nH]1	none
Cc1[nH]c(C)c(S(=O)(=O)NCCc2ccccc2)c1C(=O)N1CCCCC1	TAAR1 agonist 52.9 | TAAR1 ag conf inactive | Ga16 nonsel ag inactive | TAAR1 desensitize inactive | Ga16 nonsel ant inactive
COC(=O)C1=C(C)N(C)C(=NCC2CC2)NC1CCc1ccccc1 (stereo unspecified)	none (no result: M1 ag, CHRM1 antagonist, M1 PAM)
CCOC(=O)NC(NCCc1ccccc1)(C(F)(F)F)C(F)(F)F	TAAR1 antagonist 86.7, TAAR1 agonist 87.3 | TAAR1 ag conf 97.9 | Ga16 nonsel ag 14.8 | TAAR1 desensitize 87.4 | Ga16 nonsel ant inactive
CCCc1nc2ccc(C)cn2c1Cc1ccc(OC)cc1C	none
COC(=O)c1cc(S(=O)(=O)NCC2CCN(C(=O)C(=O)c3cc4ccccc4o3)CC2)cs1	none (no result: M1 ag, CHRM1 antagonist, M1 PAM)
C[C@@H]1CN(c2ccc(N3CCNC[C@H]3C)cc2C#N)CCN1Cc1ccccc1	none (no result: M1 ag, CHRM1 antagonist, M1 PAM)
N=c1c2c(-c3ccccc3)c(-c3ccccc3)n(Cc3ccccc3)c2ncn1CCO	TAAR1 agonist 59 | TAAR1 ag conf 49 | Ga16 nonsel ag 20 | TAAR1 desensitize inactive | Ga16 nonsel ant inactive
CSc1c(N(C)C)c(=O)c1=S	none (no result: M1 ag, CHRM1 antagonist, M1 PAM)
CCN1/C(=C/c2ccc3ccccc3[n+]2CCCS(=O)(=O)[O-])C=Cc2cc(C)ccc21	none
CCOC(=O)/C=C/c1cccc(C)c1O	none (no result: M1 ag, CHRM1 antagonist, M1 PAM)
CCCOc1ccc(C(=O)NNC(=S)NC(=O)c2cccs2)cc1	TAAR1 antagonist 106, M1 ag 92, CHRM1 antagonist 78, TAAR1 agonist 159 | TAAR1 ag conf 154 | Ga16 nonsel ag 124 | TAAR1 desensitize 106 | Ga16 nonsel ant 91
Clc1ccc(Cn2ncc3c(NCc4ccccc4)ncnc32)cc1	TAAR1 agonist 53 | TAAR1 ag conf 51 | Ga16 nonsel ag 38 | TAAR1 desensitize inactive | Ga16 nonsel ant 30
CC1(c2ccc(OC(F)F)cc2)NC(=O)N(CC(=O)Nc2ccc(OC(F)F)cc2)C1=O (stereo unspecified)	TAAR1 antagonist 83.2, M1 ag 36.1, CHRM1 antagonist 28.5, TAAR1 agonist 103.0 | TAAR1 ag conf 96.6 | Ga16 nonsel ag 45.8 | TAAR1 desensitize 82.4 | Ga16 nonsel ant 55.8
CC(=O)C(=Cc1cccc(C#N)c1)C(=O)c1ccccc1	none
COc1cccc(S(=O)(=O)N(C)C[C@@H]2Oc3ncc(Br)cc3C(=O)N([C@H](C)CO)C[C@@H]2C)c1	none (no result: M1 ag, CHRM1 antagonist, M1 PAM)
c1ccc(C2OCC3(CO2)COC(c2ccccc2)OC3)cc1 (stereo unspecified)	TAAR1 agonist 59 | TAAR1 ag conf inactive | Ga16 nonsel ag inactive | TAAR1 desensitize inactive | Ga16 nonsel ant inactive
CCN1C(=O)c2cccc3c(Cl)ccc(c23)C1=O	none

Source: PubChem
